Article PMC8268672 (Bioorganic Chemistry, 2021)
Values after ≈ are worked out from the molar mass of the structure shown.

Key:
[1] = tested on: Escherichia coli (ATCC 8739); assay: MIC, broth microdilution; type: cell-based; conditions: ATCC8739, read-out: Minimum inhibitory concentration (MIC), EC
Summary of the method: (§1)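 Broth microdilution per CLSI in Mueller-Hinton broth, using two-fold serial dilutions of test compound and reference drugs from 512 to 0.25. Bacterial broth cultures were grown 2-6 h to 0.5 McFarland turbidity, then diluted with sterile solution to the final inoculum. MIC is reported in µg/mL.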

[2] = tested on: Pseudomonas aeruginosa (MCCB 0035); assay: MIC, broth microdilution; type: cell-based; conditions: read-out: Minimum inhibitory concentration (MIC), PA
Summary of the method: as §1

[3] = tested on: Klebsiella aerogenes (NCIM-2098); assay: MIC, broth microdilution; type: cell-based; conditions: NCIM2098, read-out: Minimum inhibitory concentration (MIC), KA
Summary of the method: (§2)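 Antibacterial MICs by CLSI broth microdilution in Mueller-Hinton broth. Test compounds and standard drugs are serially diluted two-fold from 512 to 0.25. The bacterial broth culture is grown 2-6 h to a 0.5 McFarland turbidity, then adjusted with sterile solution to the final inoculum.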

[4] = tested on: Staphylococcus aureus (ATCC 29213); assay: MIC, broth microdilution; type: cell-based; conditions: ATCC29213, read-out: Minimum inhibitory concentration (MIC), SA
Summary of the method: as §2

[5] = tested on: Bacillus cereus (NCIM-2458); assay: MIC, broth microdilution; type: cell-based; conditions: NCIM2458, read-out: Minimum inhibitory concentration (MIC), BC
Summary of the method: as §1

[6] = tested on: Aspergillus niger (NCIM 2191); assay: MIC, broth microdilution; type: cell-based; conditions: NCIM2191, read-out: Minimum inhibitory concentration (MIC), AN
Summary of the method: (§3)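 Antifungal MICs by CLSI broth microdilution in Sabouraud liquid medium. Test compounds and standard drugs are serially diluted two-fold from 512 to 0.25. The fungal broth culture is grown 24 h at 35 °C to a 0.5 McFarland turbidity, then adjusted with sterile solution to the final inoculum.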

[7] = tested on: Candida albicans (NCIM 2087); assay: MIC, broth microdilution; type: cell-based; conditions: NCIM2087, read-out: Minimum inhibitory concentration (MIC), CA
Summary of the method: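 CLSI broth microdilution in Sabouraud liquid medium, with test compound two-fold serially diluted from 512 to 0.25. Fungal broth culture grown 24 h at 35 °C to 0.5 McFarland turbidity, then adjusted with sterile solution to a final […] inoculum. MIC expressed in µg/mL.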

[8] = tested on: Aspergillus fumigatus (NCIM 2081); assay: MIC, broth microdilution; type: cell-based; conditions: NCIM2081, read-out: Minimum inhibitory concentration (MIC), AF
Summary of the method: as §3

[9] = tested on: Cryptococcus neoformans (ATCC 9011); assay: MIC, broth microdilution; type: cell-based; conditions: ATCC9011, read-out: Minimum inhibitory concentration (MIC), CN
Summary of the method: as §3

[10] = tested on: Escherichia coli (ATCC 8739); assay: Agar disk diffusion, inhibition zone; type: cell-based; conditions: 100 µg/8 mm disc, triplicate, mean ± SD
Summary of the method: (§4)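 Agar disk diffusion on Mueller-Hinton agar plates seeded with a standard bacterial suspension. Test compound stock in DMSO, diluted with distilled water; 8 mm sterile filter-paper discs soaked in the solution. Ampicillin was the reference. Plates incubated at 35 °C for 24 h, in triplicate. Read-out is the average inhibition-zone diameter (mm) around each disc.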

[11] = tested on: Pseudomonas aeruginosa (MCCB 0035); assay: Agar disk diffusion, inhibition zone; type: cell-based; conditions: 100 µg/8 mm disc, triplicate, mean ± SD
[12] = tested on: Salmonella typhimurium (NCIM-2501); assay: Agar disk diffusion, inhibition zone; type: cell-based; conditions: 100 µg/8 mm disc, triplicate, mean ± SD
[13] = tested on: Klebsiella aerogenes (NCIM-2098); assay: Agar disk diffusion, inhibition zone; type: cell-based; conditions: 100 µg/8 mm disc, triplicate, mean ± SD
[14] = tested on: Staphylococcus aureus (ATCC 29213); assay: Agar disk diffusion, inhibition zone; type: cell-based; conditions: 100 µg/8 mm disc, triplicate, mean ± SD
Summary of the method: as §4

[15] = tested on: Bacillus cereus (NCIM-2458); assay: Agar disk diffusion, inhibition zone; type: cell-based; conditions: 100 µg/8 mm disc, triplicate, mean ± SD
[16] = tested on: Lactobacillus casei (NCIM-2651); assay: Agar disk diffusion, inhibition zone; type: cell-based; conditions: 100 µg/8 mm disc, triplicate, mean ± SD
[17] = tested on: Streptococcus pneumonia (ATCC 49619); assay: Agar disk diffusion, inhibition zone; type: cell-based; conditions: 100 µg/8 mm disc, triplicate, mean ± SD
[18] = tested on: Aspergillus niger (NCIM 2191); assay: Agar disk diffusion, inhibition zone; type: cell-based; conditions: 100 µg/8 mm disc, triplicate, mean ± SD
Summary of the method: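 For the fungal strain, discs soaked in test compound solution (DMSO stock diluted with distilled water) sat on seeded Mueller-Hinton agar. Clotrimazole was the reference. Incubation ran 48 h at 35 °C, in triplicate. Zone of growth inhibition recorded in mm as the mean diameter around each disc.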

[19] = tested on: Candida albicans (NCIM 2087); assay: Agar disk diffusion, inhibition zone; type: cell-based; conditions: 100 µg/8 mm disc, triplicate, mean ± SD
[20] = tested on: Aspergillus fumigatus (NCIM 2081); assay: Agar disk diffusion, inhibition zone; type: cell-based; conditions: 100 µg/8 mm disc, triplicate, mean ± SD
[21] = tested on: Cryptococcus neoformans (ATCC 9011); assay: Agar disk diffusion, inhibition zone; type: cell-based; conditions: 100 µg/8 mm disc, triplicate, mean ± SD
[22] = tested on: Vaccinia virus; assay: microbe, parasite or virus in culture; type: cell-based; conditions: Orthopoxvirus vaccinia, HEL, read-out: Antiviral EC50, Vaccinia virus
[23] = tested on: Madin Darby canine kidney (MDCK) cells; conditions: dog
[24] = tested on: MT4 cells; conditions: MT4 cell cultures; colorimetric MTT cell viability assay
[25] = tested on: Para-influenza-3 virus; assay: CPE reduction assay in Vero cells; type: cell-based, Parainfluenza-3 virus; conditions: read-out: Antiviral EC50, Para-influenza-3 virus
[26] = tested on: Yellow Fever virus; assay: microbe, parasite or virus in culture; type: cell-based; conditions: read-out: Antiviral EC50, Yellow Fever virus
[27] = tested on: Vero cells

Cc1ccc(S(=O)(=O)N2C(=O)CSC2c2cccc(O)c2)cc1 (stereo not drawn) [5l, 2-(3-Hydroxyphenyl)-3-[(4-methylphenyl)sulfonyl]-1,3-thiazolidin-4-one]
MIC [1]: 16 µg/mL (≈ 45.8 µM) | MIC [2]: 32 µg/mL (≈ 91.6 µM) | MIC [3]: 16 µg/mL (≈ 45.8 µM) | MIC [4]: 64 µg/mL (≈ 183 µM) | MIC [5]: 128 µg/mL (≈ 366 µM) | MIC [6]: 64 µg/mL (≈ 183 µM) | MIC [7]: 16 µg/mL (≈ 45.8 µM) | MIC [8]: 64 µg/mL (≈ 183 µM) | MIC [9]: 128 µg/mL (≈ 366 µM) | Diameter of growth inhibition zone, EC [10]: 17.8 ± 1.1 mm | Diameter of growth inhibition zone, PA [11]: 16 ± 1.5 mm | Diameter of growth inhibition zone, ST [12]: 10 ± 0.3 mm | Diameter of growth inhibition zone, KA [13]: 14 ± 0.4 mm | Diameter of growth inhibition zone, SA [14]: 14 ± 1.2 mm | Diameter of growth inhibition zone, BC [15]: 08 ± 0.5 mm | Diameter of growth inhibition zone, LC [16]: 12 ± 1.6 mm | Diameter of growth inhibition zone, SP [17]: 10 ± 0.5 mm | Diameter of growth inhibition zone, AN [18]: 14 ± 1.5 mm | Diameter of growth inhibition zone, CA [19]: 17 ± 0.5 mm | Diameter of growth inhibition zone, AF [20]: 12 ± 2.3 mm | Diameter of growth inhibition zone, CN [21]: 12 ± 1.4 mm

Cc1ccc(S(=O)(=O)N2C(=O)CSC2c2ccccc2C)cc1 (stereo not drawn) [5r, 2-(2-Methylphenyl)-3-[(4-methylphenyl)sulfonyl]-1,3-thiazolidin-4-one]
MIC [1]: 64 µg/mL (≈ 184 µM) | MIC [2]: 64 µg/mL (≈ 184 µM) | MIC [3]: 128 µg/mL (≈ 368 µM) | MIC [4]: 64 µg/mL (≈ 184 µM) | MIC [5]: 128 µg/mL (≈ 368 µM) | MIC [6]: 64 µg/mL (≈ 184 µM) | MIC [7]: 64 µg/mL (≈ 184 µM) | MIC [8]: 128 µg/mL (≈ 368 µM) | MIC [9]: 128 µg/mL (≈ 368 µM) | Diameter of growth inhibition zone, EC [10]: 15 ± 0.69 mm | Diameter of growth inhibition zone, PA [11]: 16 ± 1.9 mm | Diameter of growth inhibition zone, ST [12]: 08 ± 0.6 mm | Diameter of growth inhibition zone, KA [13]: 08 ± 0.3 mm | Diameter of growth inhibition zone, SA [14]: 14 ± 1.1 mm | Diameter of growth inhibition zone, BC [15]: 08 ± 0.4 mm | Diameter of growth inhibition zone, LC [16]: 10 ± 0.7 mm | Diameter of growth inhibition zone, SP [17]: 08 ± 0.8 mm | Diameter of growth inhibition zone, AN [18]: 9.8 ± 0.9 mm | Diameter of growth inhibition zone, CA [19]: 10 ± 0.6 mm | Diameter of growth inhibition zone, AF [20]: 9.6 ± 0.9 mm | Diameter of growth inhibition zone, CN [21]: 11 ± 0.7 mm

Cc1ccc(S(=O)(=O)N2C(=O)CSC2c2cccc(C)c2)cc1 (stereo not drawn) [5s, 2-(3-Methylphenyl)-3-[(4-methylphenyl)sulfonyl]-1,3-thiazolidin-4-one]
MIC [1]: 16 µg/mL (≈ 46 µM) | MIC [2]: 64 µg/mL (≈ 184 µM) | MIC [3]: 128 µg/mL (≈ 368 µM) | MIC [4]: 128 µg/mL (≈ 368 µM) | MIC [5]: 64 µg/mL (≈ 184 µM) | MIC [6]: 128 µg/mL (≈ 368 µM) | MIC [7]: 64 µg/mL (≈ 184 µM) | MIC [8]: 64 µg/mL (≈ 184 µM) | MIC [9]: 128 µg/mL (≈ 368 µM) | Diameter of growth inhibition zone, EC [10]: 17 ± 1.5 mm | Diameter of growth inhibition zone, PA [11]: 15 ± 0.32 mm | Diameter of growth inhibition zone, ST [12]: 10 ± 0.4 mm | Diameter of growth inhibition zone, KA [13]: 08 ± 1.3 mm | Diameter of growth inhibition zone, SA [14]: 13 ± 1.5 mm | Diameter of growth inhibition zone, BC [15]: 10 ± 0.2 mm | Diameter of growth inhibition zone, LC [16]: 10 ± 0.6 mm | Diameter of growth inhibition zone, SP [17]: 08 ± 0.4 mm | Diameter of growth inhibition zone, AN [18]: 9.6 ± 0.63 mm | Diameter of growth inhibition zone, CA [19]: 10 ± 1.1 mm | Diameter of growth inhibition zone, AF [20]: 9.2 ± 1.5 mm | Diameter of growth inhibition zone, CN [21]: 9 ± 0.5 mm

Cc1ccc(C2SCC(=O)N2S(=O)(=O)c2ccc(C)cc2)cc1 (stereo not drawn) [5t, 2-(4-Methylphenyl)-3-[(4-methylphenyl)sulfonyl]-1,3-thiazolidin-4-one]
MIC [1]: 64 µg/mL (≈ 184 µM) | MIC [2]: 128 µg/mL (≈ 368 µM) | MIC [3]: > 256 µg/mL | MIC [4]: 64 µg/mL (≈ 184 µM) | MIC [5]: > 256 µg/mL | MIC [6]: 128 µg/mL (≈ 368 µM) | MIC [7]: 128 µg/mL (≈ 368 µM) | MIC [8]: 64 µg/mL (≈ 184 µM) | MIC [9]: > 256 µg/mL | Diameter of growth inhibition zone, EC [10]: 12 ± 1.2 mm | Diameter of growth inhibition zone, PA [11]: 11 ± 0.65 mm | Diameter of growth inhibition zone, ST [12]: 07 ± 0.7 mm | Diameter of growth inhibition zone, KA [13]: 07 ± 0.6 mm | Diameter of growth inhibition zone, SA [14]: 12 ± 1.9 mm | Diameter of growth inhibition zone, BC [15]: 07 ± 0.84 mm | Diameter of growth inhibition zone, LC [16]: 08 ± 0.5 mm | Diameter of growth inhibition zone, SP [17]: 07 ± 0.7 mm | Diameter of growth inhibition zone, AN [18]: 9.5 ± 0.9 mm | Diameter of growth inhibition zone, CA [19]: 9.8 ± 0.23 mm | Diameter of growth inhibition zone, AF [20]: 09 ± 1.5 mm | Diameter of growth inhibition zone, CN [21]: 10 ± 0.9 mm

Nc1nc2c(ncn2COCCO)c(=O)[nH]1 [Acyclovir, reference compound]
EC50 [22]: > 250 µM

NC12CC3CC(CC(C3)C1)C2 [Amantadine, reference compound]
Cytotoxicity, Minimum cytotoxic conc. [23]: >100 µM

Cc1cn([C@H]2C[C@H](N=[N+]=[N-])[C@@H](CO)O2)c(=O)[nH]c1=O [Azidothymidine, reference compound]
Minimum cytotoxic conc. [24]: >2 µM

O=c1[nH]cnc2c1ncn2[C@H]1CC[C@@H](CO)O1 [Didanosine, reference compound]
Minimum cytotoxic conc. [24]: >50 µM

Nc1nc(O)c2ncn(COC(CO)CO)c2n1 [Ganciclovir, reference compound]
EC50 [22]: > 100 µM

Nc1ccn([C@@H]2CS[C@H](CO)O2)c(=O)n1 [Lamivudine, reference compound]
Minimum cytotoxic conc. [24]: >20 µM

Cc1ccnc2c1NC(=O)c1cccnc1N2C1CC1 [Nevirapine, reference compound]
Minimum cytotoxic conc. [24]: >4 µM

CC(N)C12CC3CC(CC(C3)C1)C2 (stereo not drawn) [Rimantadine, reference compound]
Cytotoxicity, Minimum cytotoxic conc. [23]: >200 µM

CC(=O)N[C@H]1[C@H]([C@H](O)[C@H](O)CO)OC(C(=O)O)=C[C@@H]1N=C(N)N [Zanamivir, reference compound]
Cytotoxicity, Minimum cytotoxic conc. [23]: >100 µM

dextran sulfate [DS-10.000, reference compound]
EC50 [25]: > 100 µM | EC50 [26]: 0.8 µM | Minimum cytotoxic conc. [27]: >100 µM
